Source: ChEMBL document CHEMBL1125642, “Fluorocarbocyclic nucleosides: synthesis and antiviral activity of 2'- and 6'-fluorocarbocyclic 2'-deoxy guanosines” (1991)
Values after ≈ are worked out from the molar mass of the structure shown.

Columns and labels:
Human alphaherpesvirus 1 [1] = assay: Concentration required to inhibit HSV-1 strain KOS cytopathic effect by 50% was measured by plaque reduction assay; format: functional; details: for IC50: Human alphaherpesvirus 1, read-out: ID50 (the source's name)
In short: (§1)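 Plaque reduction in confluent Vero monolayers infected with 30-40 PFU of HSV-1 KOS or HSV-2 186, with 1 h adsorption at 37 °C. Cells were then overlaid with maintenance medium containing 0.75% carboxymethylcellulose and a range of compound concentrations. After 2 days at 37 °C, cells were fixed and stained and plaques counted. ID50 is the concentration giving 50% plaque reduction.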

Human alphaherpesvirus 2 [2] = assay: Concentration required to inhibit HSV-2 strain 186 cytopathic effect by 50% was measured by plaque reduction assay; format: functional; details: for IC50: Human alphaherpesvirus 2, read-out: ID50 (the source's name); in short: as §1
Vero = assay: Cytotoxicity was evaluated by measuring the dose affecting 50% of mock-infected Vero monolayers; format: functional; details: Chlorocebus sabaeus, read-out: ID50 (the source's name)
In short: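 Mock-infected confluent Vero monolayers were incubated with compound for 48 h at 37 °C and examined microscopically. Gross changes in staining, cell number or morphology were scored. The value is the dose affecting 50% of the monolayer.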

Human alphaherpesvirus 2 [3] = assay: In vivo efficacy of compound against HSV-2 strain A133 in the mouse system model was measured at 0.8 dose(mg/kg), activity expressed as Survivors counted on day 21; 2/5; format: functional
In short: (§2)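 Female albino mice (15-18 g) were challenged ip with 0.2 mL virus suspension at (5-15) × LD50. Starting 1 h later, they were dosed sc (0.2 mL, saline) twice daily for 4 days. Doses were the maximum tolerated dose and serial dilutions of it. Groups had 5-10 mice. Survivors were counted on day 21, and ED50 (mg/kg per dose) came from logit transformation (Litchfield–Wilcoxon).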

Human alphaherpesvirus 2 [4] = assay: In vivo efficacy of compound against HSV-1 strain A133 in the mouse system model was measured at 1.6 dose(mg/kg), activity expressed as Survivors counted on day 21; 4/5; format: functional; in short: as §2
Human alphaherpesvirus 2 [5] = assay: In vivo efficacy of compound against HSV-2 strain A133 in the mouse system model was measured at 6.25 dose(mg/kg), activity expressed as Survivors counted on day 21; 5/5; format: functional; in short: as §2
Human alphaherpesvirus 1 [6] = assay: Compound was measured for the inhibition of HSV-1 strain A133 in the mouse system model at 1.6 dose(mg/kg); format: functional; in short: as §2
Human alphaherpesvirus 1 [7] = assay: In vivo efficacy of compound against HSV-1 strain A133 in the mouse system model was measured at 3.1 dose(mg/kg), activity expressed as Survivors counted on day 21; 4/5; format: functional; in short: as §2
Human alphaherpesvirus 1 [8] = assay: In vivo efficacy of compound against HSV-1 strain A133 in the mouse system model was measured at 0.1 dose(mg/kg), activity expressed as Survivors counted on day 21; 0/5; format: functional; in short: as §2
Human alphaherpesvirus 2 [9] = assay: In vivo efficacy of compound against HSV-2 strain A133 in the mouse system model was measured at 0.4 dose(mg/kg), activity expressed as Survivors counted on day 21; 0/5; format: functional; in short: as §2
Human alphaherpesvirus 1 [10] = assay: In vivo efficacy of compound against HSV-1 strain A133 in the mouse system model was measured at 0.4 dose(mg/kg), activity expressed as Survivors counted on day 21; 2/5; format: functional; in short: as §2
Human alphaherpesvirus 2 [11] = assay: In vivo efficacy of compound against HSV-2 strain A133 in the mouse system model was measured at 3.1 dose(mg/kg), activity expressed as Survivors counted on day 21; 4/5; format: functional; in short: as §2
Human alphaherpesvirus 2 [12] = assay: Compound was measured for the inhibition of HSV-2 strain A133 in the mouse system model at 3.1 dose(mg/kg); format: functional; in short: as §2
Human alphaherpesvirus 1 [13] = assay: In vivo efficacy of compound against HSV-1 strain A133 in the mouse system model was measured at 1.6 dose(mg/kg), activity expressed as Survivors counted on day 21; 2/5; format: functional; in short: as §2
Human alphaherpesvirus 2 [14] = assay: In vivo efficacy of compound against HSV-2 strain CT in the mouse system model was measured at 1.6 dose(mg/kg), activity expressed as Survivors counted on day 21; 7/10
Human alphaherpesvirus 1 [15] = assay: In vivo efficacy of compound against HSV-1 strain A133 in the mouse system model was measured at 0.8 dose(mg/kg), activity expressed as Survivors counted on day 21; 10/10; format: functional; in short: as §2
Human alphaherpesvirus 2 [16] = assay: In vivo efficacy of compound against HSV-2 strain CT in the mouse system model was measured at 0.7 dose(mg/kg), activity expressed as Survivors counted on day 21; 2/10
Human alphaherpesvirus 1 [17] = assay: In vivo efficacy of compound against HSV-1 strain A133 in the mouse system model was measured at 3.1 dose(mg/kg), activity expressed as Survivors counted on day 21; 10/10; format: functional; in short: as §2
Human alphaherpesvirus 1 [18] = assay: Compound was measured for the inhibition of HSV-1 strain A133 in the mouse system model at 0.2 dose(mg/kg); format: functional; in short: as §2
Human alphaherpesvirus 2 [19] = assay: In vivo efficacy of compound against HSV-2 strain CT in the mouse system model was measured at 0.1 dose(mg/kg), activity expressed as Survivors counted on day 21; 2/10
Human alphaherpesvirus 2 [20] = assay: In vivo efficacy of compound against HSV-2 strain A133 in the mouse system model was measured at 6.25 dose(mg/kg), activity expressed as Survivors counted on day 21; […]; format: functional; in short: as §2
Human alphaherpesvirus 1 [21] = assay: In vivo efficacy of compound against HSV-1 strain A133 in the mouse system model was measured at 0.05 dose(mg/kg), activity expressed as Survivors counted on day 21; 1/10; format: functional; in short: as §2
Human alphaherpesvirus 1 [22] = assay: In vivo efficacy of compound against HSV-1 strain A133 in the mouse system model was measured at 0.2 dose(mg/kg), activity expressed as Survivors counted on day 21; 4/10; format: functional; in short: as §2
Human alphaherpesvirus 1 [23] = assay: In vivo efficacy of compound against HSV-1 strain A133 in the mouse system model was measured at 0.012 dose(mg/kg), activity expressed as Survivors counted on day 21; 1/10; format: functional; in short: as §2
Human alphaherpesvirus 2 [24] = assay: Compound was measured for the inhibition of HSV-2 strain A133 in the mouse system model at 0.7 dose(mg/kg); format: functional; in short: as §2
Human alphaherpesvirus 2 [25] = assay: In vivo efficacy of compound against HSV-2 strain A133 in the mouse system model was measured at 0.025 dose(mg/kg), activity expressed as Survivors counted on day 21; 0/10; format: functional; in short: as §2
Human alphaherpesvirus 2 [26] = assay: In vivo efficacy of compound against HSV-2 strain A133 in the mouse system model was measured at 6.25 dose(mg/kg), activity expressed as Survivors counted on day 21; format: functional; in short: as §2
Human alphaherpesvirus 2 [27] = assay: In vivo efficacy of compound against HSV-2 strain CT in the mouse system model was measured at 25 dose(mg/kg), activity expressed as Survivors counted on day 21; 3/5
Human alphaherpesvirus 2 [28] = assay: In vivo efficacy of compound against HSV-2 strain CT in the mouse system model was measured at 100dose(mg/kg), activity expressed as Survivors counted on day 21; 2/5
Human alphaherpesvirus 2 [29] = assay: Compound was measured for the inhibition of HSV-2 strain A133 in the mouse system model at 25 dose(mg/kg); format: functional; in short: as §2
Human alphaherpesvirus 1 [30] = assay: In vivo efficacy of compound against HSV-1 strain A133 in the mouse system model was measured at 6.25 dose(mg/kg), activity expressed as Survivors counted on day 21; 0/10; format: functional; in short: as §2
Human alphaherpesvirus 2 [31] = assay: In vivo efficacy of compound against HSV-2 strain A133 in the mouse system model was measured at 50 dose(mg/kg), activity expressed as Survivors counted on day 21; 1/5; format: functional; in short: as §2
Human alphaherpesvirus 1 [32] = assay: In vivo efficacy of compound against HSV-1 strain A133 in the mouse system model was measured at 100 dose(mg/kg), activity expressed as Survivors counted on day 21; 8/10; format: functional; in short: as §2
Human alphaherpesvirus 1 [33] = assay: In vivo efficacy of compound against HSV-1 strain A133 in the mouse system model was measured at 6.25 dose(mg/kg), activity expressed as Survivors counted on day 21; 0/5; format: functional; in short: as §2
Human alphaherpesvirus 1 [34] = assay: Compound was measured for the inhibition of HSV-1 strain A133 in the mouse system model at 25 dose(mg/kg); format: functional; in short: as §2
Human alphaherpesvirus 1 [35] = assay: In vivo efficacy of compound against HSV-1 strain A133 in the mouse system model was measured at 25 dose(mg/kg), activity expressed as Survivors counted on day 21; 2/5; format: functional; in short: as §2
Human alphaherpesvirus 1 [36] = assay: In vivo efficacy of compound against HSV-1 strain A133 in the mouse system model was measured at 100 dose(mg/kg), activity expressed as Survivors counted on day 21; 3/5; format: functional; in short: as §2
Human alphaherpesvirus 2 [37] = assay: In vivo efficacy of compound against HSV-2 strain CT in the mouse system model was measured at 25 dose(mg/kg), activity expressed as Survivors counted on day 21; 2/10
Human alphaherpesvirus 2 [38] = assay: In vivo efficacy of compound against HSV-2 strain CT in the mouse system model was measured at 100 dose(mg/kg), activity expressed as Survivors counted on day 21; 7/10
Human alphaherpesvirus 1 [39] = assay: In vivo efficacy of compound against HSV-1 strain A133 in the mouse system model was measured at 25 dose(mg/kg), activity expressed as Survivors counted on day 21; 1/10; format: functional; in short: as §2

Nc1nc2c(ncn2[C@@H]2C[C@H](CO)[C@@H](O)[C@H]2F)c(=O)[nH]1
IC50 (Human alphaherpesvirus 1 [1]): 2.35 µg/mL (≈ 8.3 µM) | IC50 (Human alphaherpesvirus 2 [2]): 70 µg/mL (≈ 247 µM) | IC50 (Vero): > 300 µg/mL

Nc1nc(O)c2ncn(C3CC(O)C(CO)C3F)c2n1 (single isomer, unassigned; (+))
Survivors (Human alphaherpesvirus 2 [3]): 2 | ID50 (Human alphaherpesvirus 1 [1]): 0.16 µg/mL (≈ 0.565 µM) | Survivors (Human alphaherpesvirus 2 [4]): 4 | ID50 (Human alphaherpesvirus 2 [2]): 0.77 µg/mL (≈ 2.72 µM) | Survivors (Human alphaherpesvirus 2 [5]): 5 | ED50 (Human alphaherpesvirus 1 [6]): 0.97 mg/kg | Survivors (Human alphaherpesvirus 1 [7]): 4 | Survivors (Human alphaherpesvirus 1 [8]): 0 | Survivors (Human alphaherpesvirus 2 [9]): 0 | Survivors (Human alphaherpesvirus 1 [10]): 2 | Survivors (Human alphaherpesvirus 2 [11]): 4 | ED50 (Human alphaherpesvirus 2 [12]): 1.1 mg/kg | IC50 (Vero): > 300 µg/mL | Survivors (Human alphaherpesvirus 1 [13]): 2

Nc1nc2c(ncn2[C@@H]2C[C@H](CO)[C@@H](O)[C@@H]2F)c(=O)[nH]1
IC50 (Human alphaherpesvirus 1 [1]): 0.006 µg/mL (≈ 0.0212 µM) | Survivors (Human alphaherpesvirus 2 [14]): 7 | Survivors (Human alphaherpesvirus 1 [15]): 10 | Survivors (Human alphaherpesvirus 2 [16]): 2 | Survivors (Human alphaherpesvirus 1 [17]): 10 | IC50 (Human alphaherpesvirus 2 [2]): 0.05 µg/mL (≈ 0.177 µM) | ED50 (Human alphaherpesvirus 1 [18]): 0.2 mg/kg | Survivors (Human alphaherpesvirus 2 [19]): 2 | Survivors (Human alphaherpesvirus 2 [20]): 9 | Survivors (Human alphaherpesvirus 1 [21]): 1 | Survivors (Human alphaherpesvirus 1 [22]): 4 | Survivors (Human alphaherpesvirus 1 [23]): 1 | IC50 (Vero): > 300 µg/mL | ED50 (Human alphaherpesvirus 2 [24]): 0.8 mg/kg | Survivors (Human alphaherpesvirus 2 [25]): 0

Nc1nc(O)c2ncn([C@@H]3C[C@H](CO)[C@@H](O)C3)c2n1
IC50 (Human alphaherpesvirus 1 [1]): 0.06 µg/mL (≈ 0.226 µM) | IC50 (Human alphaherpesvirus 2 [2]): 0.44 µg/mL (≈ 1.66 µM) | IC50 (Vero): 300 µg/mL (≈ 1130 µM)

Nc1nc(O)c2ncn(C3CC(O)C(CO)C3F)c2n1 (single isomer, unassigned; (-))
ID50 (Human alphaherpesvirus 1 [1]): 15 µg/mL (≈ 53 µM) | ID50 (Human alphaherpesvirus 2 [2]): 155 µg/mL (≈ 547 µM)

Nc1nc2c(ncn2COCCO)c(=O)[nH]1 [ACYCLOVIR]
Survivors (Human alphaherpesvirus 2 [26]): 0 | Survivors (Human alphaherpesvirus 2 [27]): 3 | IC50 (Human alphaherpesvirus 1 [1]): 0.2 µg/mL (≈ 0.888 µM) | Survivors (Human alphaherpesvirus 2 [28]): 2 | ED50 (Human alphaherpesvirus 2 [29]): 58 mg/kg | Survivors (Human alphaherpesvirus 1 [30]): 0 | Survivors (Human alphaherpesvirus 2 [31]): 1 | IC50 (Human alphaherpesvirus 2 [2]): 0.6 µg/mL (≈ 2.66 µM) | Survivors (Human alphaherpesvirus 1 [32]): 8 | Survivors (Human alphaherpesvirus 1 [33]): 0 | ED50 (Human alphaherpesvirus 1 [34]): ~50 mg/kg | ED50 (Human alphaherpesvirus 1 [34]; Human alphaherpesvirus 1, read-out: ED50): 58 mg/kg | Survivors (Human alphaherpesvirus 1 [35]): 2 | Survivors (Human alphaherpesvirus 1 [36]): 3 | Survivors (Human alphaherpesvirus 2 [37]): 2 | Survivors (Human alphaherpesvirus 2 [38]): 7 | IC50 (Vero): > 300 µg/mL | Survivors (Human alphaherpesvirus 1 [39]): 1

Nc1nc(O)c2ncn([C@@H]3O[C@H](CO)[C@@H](O)[C@@H]3F)c2n1 [F-ARAG]
IC50 (Human alphaherpesvirus 1 [1]): 5 µg/mL (≈ 17.5 µM) | IC50 (Human alphaherpesvirus 2 [2]): 19 µg/mL (≈ 66.6 µM) | IC50 (Vero): > 100 µg/mL
